In ChEMBL document CHEMBL2086305 (Eur J Med Chem, 2012):
One block for each compound: values may come before it. Calls of active or inactive are those of the source. The rule behind the calls is not given here.

Legend:
[1] = Antiplatelet activity against rabbit platelets assessed as inhibition of thrombin-induced platelet aggregation; assay type: functional, cell-based; settings: Oryctolagus cuniculus
[2] = system: Rattus norvegicus; experiment: Antithrombotic activity in Sprague-Dawley rat venous thrombosis model assessed as thrombus dry weight administered via gastric tube qd for 3 days after 2 hrs of last post dose
[3] = system: Platelet; experiment: (§1) Antiplatelet activity against rabbit platelets assessed as inhibition of ADP-induced platelet aggregation; assay type: functional, cell-based; settings: Oryctolagus cuniculus
[4] = as §1; assay type: functional, cell-based; settings: Oryctolagus cuniculus
[5] = system: Rattus norvegicus; experiment: Toxicity in Sprague-Dawley rat assessed as adverse effect at 20 mg/kg, administered via gastric tube; assay type: organism-based; parameters: dose 20 mg/kg; settings: in vivo, po
[6] = system: Rattus norvegicus; experiment: Drug metabolism in Sprague-Dawley rat plasma assessed as HTMP level at 20 mg/kg, administered via gastric tube after 0.167 hrs; assay type: ADME, organism-based; parameters: dose 20 mg/kg; settings: in vivo, po
Procedure, shortened: (§2)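 Female Sprague-Dawley rats received 20 mg/kg. Whole blood was collected at 0.167–6 h and mixed with 4% formic acid. Samples were precipitated with acetonitrile and stored at −70 °C.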

[7] = system: Rattus norvegicus; experiment: Drug metabolism in Sprague-Dawley rat plasma assessed as dabigatran level at 20 mg/kg, administered via gastric tube after 0.167 hrs; assay type: ADME, organism-based; parameters: dose 20 mg/kg; settings: in vivo, po; procedure, shortened: as §2
[8] = system: Rattus norvegicus; experiment: Drug metabolism in Sprague-Dawley rat plasma assessed as HTMP level at 20 mg/kg, administered via gastric tube after 0.25 hrs; assay type: ADME, organism-based; parameters: dose 20 mg/kg; settings: in vivo, po; procedure, shortened: as §2
[9] = system: Rattus norvegicus; experiment: Drug metabolism in Sprague-Dawley rat plasma assessed as dabigatran level at 20 mg/kg, administered via gastric tube after 0.25 hrs; assay type: ADME, organism-based; parameters: dose 20 mg/kg; settings: in vivo, po; procedure, shortened: as §2
[10] = system: Rattus norvegicus; experiment: Drug metabolism in Sprague-Dawley rat plasma assessed as HTMP level at 20 mg/kg, administered via gastric tube after 0.5 hrs; assay type: ADME, organism-based; parameters: dose 20 mg/kg; settings: in vivo, po; procedure, shortened: as §2
[11] = system: Rattus norvegicus; experiment: Drug metabolism in Sprague-Dawley rat plasma assessed as dabigatran level at 20 mg/kg, administered via gastric tube after 0.5 hrs; assay type: ADME, organism-based; parameters: dose 20 mg/kg; settings: in vivo, po; procedure, shortened: as §2
[12] = system: Rattus norvegicus; experiment: Drug metabolism in Sprague-Dawley rat plasma assessed as HTMP level at 20 mg/kg, administered via gastric tube after 1 hr; assay type: ADME, organism-based; parameters: dose 20 mg/kg; settings: in vivo, po; procedure, shortened: as §2
[13] = system: Rattus norvegicus; experiment: Drug metabolism in Sprague-Dawley rat plasma assessed as dabigatran level at 20 mg/kg, administered via gastric tube after 1 hr; assay type: ADME, organism-based; parameters: dose 20 mg/kg; settings: in vivo, po; procedure, shortened: as §2
[14] = system: Rattus norvegicus; experiment: Drug metabolism in Sprague-Dawley rat plasma assessed as HTMP level at 20 mg/kg, administered via gastric tube after 1.5 hrs; assay type: ADME, organism-based; parameters: dose 20 mg/kg; settings: in vivo, po; procedure, shortened: as §2
[15] = system: Rattus norvegicus; experiment: Drug metabolism in Sprague-Dawley rat plasma assessed as dabigatran level at 20 mg/kg, administered via gastric tube after 1.5 hrs; assay type: ADME, organism-based; parameters: dose 20 mg/kg; settings: in vivo, po; procedure, shortened: as §2
[16] = system: Rattus norvegicus; experiment: Drug metabolism in Sprague-Dawley rat plasma assessed as HTMP level at 20 mg/kg, administered via gastric tube after 2 hrs; assay type: ADME, organism-based; parameters: dose 20 mg/kg; settings: in vivo, po; procedure, shortened: as §2
[17] = system: Rattus norvegicus; experiment: Drug metabolism in Sprague-Dawley rat plasma assessed as dabigatran level at 20 mg/kg, administered via gastric tube after 2 hrs; assay type: ADME, organism-based; parameters: dose 20 mg/kg; settings: in vivo, po; procedure, shortened: as §2
[18] = system: Rattus norvegicus; experiment: Drug metabolism in Sprague-Dawley rat plasma assessed as HTMP level at 20 mg/kg, administered via gastric tube after 4 hrs; assay type: ADME, organism-based; parameters: dose 20 mg/kg; settings: in vivo, po; procedure, shortened: as §2
[19] = system: Rattus norvegicus; experiment: Drug metabolism in Sprague-Dawley rat plasma assessed as dabigatran level at 20 mg/kg, administered via gastric tube after 4 hrs; assay type: ADME, organism-based; parameters: dose 20 mg/kg; settings: in vivo, po; procedure, shortened: as §2
[20] = system: Rattus norvegicus; experiment: Drug metabolism in Sprague-Dawley rat plasma assessed as HTMP level at 20 mg/kg, administered via gastric tube after 6 hrs; assay type: ADME, organism-based; parameters: dose 20 mg/kg; settings: in vivo, po; procedure, shortened: as §2
[21] = system: Rattus norvegicus; experiment: Drug metabolism in Sprague-Dawley rat plasma assessed as dabigatran level at 20 mg/kg, administered via gastric tube after 6 hrs; assay type: ADME, organism-based; parameters: dose 20 mg/kg; settings: in vivo, po; procedure, shortened: as §2

Compound: Cc1nc(C)c(COC(=O)CCN(C(=O)c2ccc3c(c2)nc(CNc2ccc(/C(N)=N\C(=O)OC(C)C)cc2)n3C)c2ccccn2)nc1C
IC50 [1]: 0.295 µM

Compound: Cc1nc(C)c(COC(=O)CCN(C(=O)c2ccc3c(c2)nc(CNc2ccc(/C(N)=N\C(=O)OCc4ccccc4)cc2)n3C)c2ccccn2)nc1C
IC50 [1]: 0.292 µM

Compound: CCCCCCOC(=O)NC(=N)c1ccc(NCc2nc3cc(C(=O)N(CCC(=O)OCC)c4ccccn4)ccc3n2C)cc1 [DABIGATRAN ETEXILATE]
IC50 [1]: 0.326 µM | inhibition [3]: inactive | ED50 [2]: 4.4 mg/kg

Compound: Cc1nc(C)c(CO)nc1C
IC50 [1]: 8410 µM | IC50 [4]: 1670 µM | ED50 [2]: 42.6 mg/kg

More lines, main results first:

IC50 [1]: 0.218 µM
Compound: CCOC(=O)/N=C(/N)c1ccc(NCc2nc3cc(C(=O)N(CCC(=O)OCc4nc(C)c(C)nc4C)c4ccccn4)ccc3n2C)cc1

IC50 [1]: 0.00313 µM
Compound: Cc1nc(C)c(COC(=O)CCN(C(=O)c2ccc3c(c2)nc(CNc2ccc(/C(N)=N\C(=O)OC(C)(C)C)cc2)n3C)c2ccccn2)nc1C
ED50 [2]: 1.8 mg/kg

IC50 [1]: 0.287 µM
Compound: COC(=O)/N=C(/N)c1ccc(NCc2nc3cc(C(=O)N(CCC(=O)OCc4nc(C)c(C)nc4C)c4ccccn4)ccc3n2C)cc1

IC50 [1]: 0.0728 µM
Compound: CCCCCOC(=O)/N=C(/N)c1ccc(NCc2nc3cc(C(=O)N(CCC(=O)OCc4nc(C)c(C)nc4C)c4ccccn4)ccc3n2C)cc1

IC50 [1]: 0.0381 µM | IC50 [4]: 4030 µM | Drug metabolism [6]: 423 ng/mL | Drug metabolism [7]: 109 ng/mL | Drug metabolism [8]: 955 ng/mL | Drug metabolism [9]: 245 ng/mL | Drug metabolism [10]: 1075 ng/mL | Drug metabolism [11]: 252 ng/mL | Drug metabolism [12]: 938 ng/mL | Drug metabolism [13]: 264 ng/mL | Drug metabolism [14]: 495 ng/mL | Drug metabolism [15]: 164 ng/mL | Drug metabolism [16]: 430 ng/mL | Drug metabolism [17]: 152 ng/mL | Drug metabolism [18]: 188 ng/mL | Drug metabolism [19]: 67.3 ng/mL | Drug metabolism [20]: 93.3 ng/mL | Drug metabolism [21]: 18.2 ng/mL
Compound: CCCCCCOC(=O)/N=C(/N)c1ccc(NCc2nc3cc(C(=O)N(CCC(=O)OCc4nc(C)c(C)nc4C)c4ccccn4)ccc3n2C)cc1
Activity [5]: Non-toxic | ED50 [2]: 2.1 mg/kg
